The record followed here is ChEMBL document CHEMBL4513216, “Probing the Open Global Health Chemical Diversity Library for Multistage-Active Starting Points for Next-Generation Antimalarials” (ACS Infect Dis, 2020).

A short description of the data set: Toxicity liver stage against HepG2, at 10uM. The format is cell-based. The arrangement: test concentration 10 uM, cell line HepG2-A16-CD81EGFP. As to conditions: human, HepG2-A16-CD81EGFP cells; read-out: INHIBITION
An outline of the steps: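 Uninfected HepG2-A16-CD81EGFP cells, 3 × 10^3 per well, 1536-well, plated on prespotted compound at 10 μM final, parasite-free screening media added to match infected plates; puromycin 10 μM positive, DMSO 0.5% negative; run in parallel with 48 h PbLuc assay at 37 °C, 5% CO2; viability by CellTiter-Glo luminescence, normalized to controls.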
For the molecule `O=C(Cc1cnc(-c2c(Cl)cccc2Cl)s1)N1CCC2(CC1)OCCO2`, the cytotoxicity at 10 µM was -0.367%.

As to `Cc1nc(NC(=O)CCN2C(=O)c3ccccc3NC2C(C)C)sc1C` (stereo not drawn), the cytotoxicity at 10 µM turned out to be 0.308%.

For `Cc1ccc(C(=O)NC2CC2)c(-n2cnnn2)c1C`, the cytotoxicity at 10 µM is -2.27%.

For the molecule `O=C(CCc1nnc2ccccn2c1=O)NCc1ccco1`, the cytotoxicity at 10 µM is -7.51%.

`O=C(CC1CSc2nccc(=O)n21)NCc1ccco1` (stereo not drawn): the cytotoxicity at 10 µM is -7.2%.

For the molecule `CCCc1cc(=O)n(CC(=O)NCCOC)c(-n2nc(C)cc2C)n1`, the cytotoxicity at 10 µM was 1.69%.

With `CCCC(=O)N1CCC(c2nn(C)c(=O)n2-c2ccccc2)CC1`, the cytotoxicity at 10 µM turned out to be 5.91%.

As for `CN1[C@H](CN2CCCC2)C[C@@H]2CN(C(=O)c3ccsc3)CC[C@@H]21`, the cytotoxicity at 10 µM turned out to be 0.847%.

Regarding `Cc1ccc(CSc2ncc(Br)c(C(=O)O)n2)cc1`, the cytotoxicity at 10 µM was -2.3%.

In the case of `CC(C)(C)NC(=O)c1nn(C2CCS(=O)(=O)C2)c2c1CCCC2` (stereo not drawn), the cytotoxicity at 10 µM was found to be 10.1%.

Turning to `CC1(C)OCC(CNC(=O)c2cnn(-c3ccc(Cl)cc3)c2N)O1` (stereo not drawn), the cytotoxicity at 10 µM is 2.31%.

Consider `CC(C)CNC(=O)CN(Cc1ccc(F)cc1)S(C)(=O)=O`, for which the cytotoxicity at 10 µM is 10.2%.

Turning to `COc1ccccc1C(=O)Nc1c(F)c(C(=O)N2CCCC2)nn1C`, the cytotoxicity at 10 µM stood at 5.83%.

As for `CCCN1CCN(C(=O)C(C)n2cc(Br)cn2)CC1` (stereo not drawn), the cytotoxicity at 10 µM is -18.8%.

For `CCn1ncc(S(=O)(=O)N[C@@H]2CCC[C@@H](n3ccnc3)[C@@H]2O)c1C`, the cytotoxicity at 10 µM stood at 1.18%.

In the case of `Cc1ncc(-c2ccccn2)c(CCNC(=O)CCC2CCCO2)n1` (stereo not drawn), the cytotoxicity at 10 µM is 11.7%.

As for `OC1(CNc2cccc(F)c2)CCNCC1`, the cytotoxicity at 10 µM turned out to be 5.38%.

On to `CNC(=O)C(c1cccc(Cl)c1)C(C)C` (stereo not drawn), for which the cytotoxicity at 10 µM came to 2.02%.

`CC(=O)NCCNC(=O)c1sccc1Br`: the cytotoxicity at 10 µM was found to be 4.2%.

As for `O=S(=O)(c1cncc(F)c1)N1CCSC2(CCCCC2)C1`, the cytotoxicity at 10 µM was 9.48%.

Regarding `O=C(NS(=O)(=O)c1cccnc1)C1CC(c2ccccc2)=NO1` (stereo not drawn), the cytotoxicity at 10 µM is -8.87%.

On to `CCOc1nnc(CN2CCN(CCOC)C(CC)C2)s1` (stereo not drawn), for which the cytotoxicity at 10 µM was -5.73%.

Turning to `Cc1cc(N2CCCC2c2cccnc2)nc(C)n1` (stereo not drawn), the cytotoxicity at 10 µM was -8.3%.

In the case of `Cn1cccc(NC(=O)NCCOCc2ccccc2)c1=O`, the cytotoxicity at 10 µM is -37.8%.

As to `CCC(=O)Nc1ccc(C(C)Nc2nc3c(cnn3C)c(=O)[nH]2)cc1` (stereo not drawn), the cytotoxicity at 10 µM stood at 4.01%.

In the case of `Cc1cc(CSCc2cc(C)on2)on1`, the cytotoxicity at 10 µM worked out at 6.42%.

As to `COc1ccc(CNC2CCc3ncnn3C2)cc1OCCCC#N` (stereo not drawn), the cytotoxicity at 10 µM was -5.45%.

As to `COCC(=O)N[C@H](C(=O)NC(C)c1cccc(C)c1C)C(C)C` (stereo partly drawn), the cytotoxicity at 10 µM came to 5.38%.

With `CC(NC(=O)NCC(C)(C)C(N)=O)c1nc(-c2ccccc2)cs1` (stereo not drawn), the cytotoxicity at 10 µM came out at 12.7%.

Regarding `CCC(C)NC(=O)CN1CCOCC1` (stereo not drawn), the cytotoxicity at 10 µM was -5.74%.

Consider `Cc1ccc(C2COCCN2C(=O)c2ccc(C)s2)o1` (stereo not drawn), for which the cytotoxicity at 10 µM is -3.9%.

Regarding `OCC(CO)Nc1cccc(C(F)(F)F)n1`, the cytotoxicity at 10 µM stood at 0.409%.

For `COCc1noc(C2(c3cccc(Cl)c3)CCOCC2)n1`, the cytotoxicity at 10 µM was -2.93%.

Regarding `COc1cc(NCc2c(C)noc2C)c(OC)cc1Cl`, the cytotoxicity at 10 µM is 47%.

Consider `COCCCNC(=O)Nc1cc(-c2ccccc2C)nn1CCO`, for which the cytotoxicity at 10 µM was -0.267%.

For `CCOCC1CCN(C(=O)Nc2ccc3c(c2)CCCO3)C1` (stereo not drawn), the cytotoxicity at 10 µM was 10.6%.

Take `CC(C)(CNc1cc(F)ccc1F)S(C)(=O)=O`: the cytotoxicity at 10 µM was -2.94%.

With `Cn1cc(Br)cc1C(=O)NC1(C#N)CC1`, the cytotoxicity at 10 µM came out at 21.8%.

As to `NCc1ccc(Oc2cccc(Cl)c2Cl)nc1`, the cytotoxicity at 10 µM was 4.75%.

Regarding `NS(=O)(=O)c1ccc(CNCC(=O)NCc2ccc(Cl)cc2Cl)cc1`, the cytotoxicity at 10 µM is -48.6%.

For `COc1cc(NC2CCCNC2)cc(OC)c1` (stereo not drawn), the cytotoxicity at 10 µM is -9.57%.

For the molecule `COc1ccc(CNC(C)c2cnc3cc(C)nn3c2C)cc1` (stereo not drawn), the cytotoxicity at 10 µM was -4.86%.

As to `Cc1nc(C)c(CNCC2CCCn3ccnc32)s1` (stereo not drawn), the cytotoxicity at 10 µM was -14.6%.

Turning to `Cc1ccc(CC2CCCN2CC(=O)NCc2ccccn2)cc1` (stereo not drawn), the cytotoxicity at 10 µM worked out at 6.46%.

On to `OCc1nnc2n1CCN(c1cnccn1)C2`, for which the cytotoxicity at 10 µM was determined as 5.59%.

In the case of `CC(C)NC(=O)N1CC[C@H]2N(C)CC[C@@]2(C(=O)Nc2cccnc2)CC1`, the cytotoxicity at 10 µM is -109%.

For `CS(=O)(=O)N1C[C@@H]2COC[C@]2(COCC(=O)N2CCCC2)C1`, the cytotoxicity at 10 µM is -114%.

On to `CN1CCN(S(=O)(=O)C2CC2)Cc2cccnc21`, for which the cytotoxicity at 10 µM is -108%.

Regarding `CC(C)N1Cc2c(C(=O)N3CCN(C)CC3)nn(C)c2C1`, the cytotoxicity at 10 µM is -104%.

Turning to `Cn1ccnc1CN1C[C@@H]2OCCN(c3ncccn3)[C@@H]2C1`, the cytotoxicity at 10 µM was -73%.

For `CN(Cc1ccncc1)C1CC2(CCN(Cc3ccccn3)CC2)C1`, the cytotoxicity at 10 µM was -90.4%.

Consider `CCOCC1CN(C(=O)N2CCCC2)Cc2cnn(CC)c21` (stereo not drawn), for which the cytotoxicity at 10 µM was -77.5%.

Regarding `CC1=N[C@@]2(CC[C@@H]3CN(C(=O)NCc4ccccc4C)C[C@@H]32)C(=O)N1`, the cytotoxicity at 10 µM is -74.9%.

`Cn1cc(CN2CCCC3(CCN3S(C)(=O)=O)C2)cn1` (stereo not drawn): the cytotoxicity at 10 µM was -68.4%.

Turning to `Cc1ncc(-c2ccnc(N3CCCCC3)n2)c(=O)[nH]1`, the cytotoxicity at 10 µM stood at 7.53%.

As for `Cc1ccc(C(=O)O)cc1CNC(=O)CN1CC(C)(C)[C@@](C)(O)C1`, the cytotoxicity at 10 µM was -6.03%.

For the molecule `O=C1OCC(CO)N1Cc1cccc(Cl)c1F` (stereo not drawn), the cytotoxicity at 10 µM worked out at 0.739%.

Take `CCN(Cc1cn(C)nc1-c1ccc2c(c1)OCCO2)CC1CCCO1` (stereo not drawn): the cytotoxicity at 10 µM turned out to be 2.85%.

With `O=C(NC1CCCC1)N1C[C@H]2CN(c3ccncc3)C[C@@]2(C(=O)O)C1`, the cytotoxicity at 10 µM is 11.3%.

As to `CCN(CC1CCCCO1)C(=O)CCNC(=O)c1ccccc1F` (stereo not drawn), the cytotoxicity at 10 µM is -42.9%.

For the molecule `c1cncc(-c2cccc(-c3ccn(CCN4CCCCC4)n3)c2)c1`, the cytotoxicity at 10 µM was 2.54%.

`CCCc1ccc(C(=O)N2CCc3c(nc(C)nc3N(C)C)C2)cc1`: the cytotoxicity at 10 µM was -1.34%.

Regarding `O=C(c1cccc(-n2cccn2)c1)N1CCOC(CCO)C1` (stereo not drawn), the cytotoxicity at 10 µM came out at 0.0642%.

Turning to `CC(C)N1CCOC(CC(=O)N2CCCN(Cc3cccs3)CC2)C1` (stereo not drawn), the cytotoxicity at 10 µM was -12.2%.

Consider `Cc1nccn1CCC(=O)N1CCCN(c2ccccc2)CC1`, for which the cytotoxicity at 10 µM was -6.08%.

With `Cc1nn(C)c2nc(NC(C)c3n[nH]c(=O)[nH]3)sc12` (stereo not drawn), the cytotoxicity at 10 µM was 4.91%.

Regarding `CCN(CC)C(=O)c1ccc(Cl)c(NC(=O)c2csnn2)c1`, the cytotoxicity at 10 µM worked out at 7.3%.

As to `CNc1ncc(CN(C)C(=O)c2cccc(-n3cnnc3)c2)cn1`, the cytotoxicity at 10 µM turned out to be 1.5%.

Consider `CN(C)C(=O)CN1CC=C(c2cnn(Cc3ccccc3)c2)CC1`, for which the cytotoxicity at 10 µM is -6.12%.

Consider `OC1CN(Cc2cccc(N3CCOCC3)c2)Cc2ccccc21` (stereo not drawn), for which the cytotoxicity at 10 µM was -3.15%.

In the case of `CO[C@H]1C[C@@H](O)C12CCN(C(=O)CCSCc1ccc(F)cc1)CC2`, the cytotoxicity at 10 µM was -5.22%.

Regarding `CN(Cc1cccc(C(=O)Nc2ccnn2C)c1)CC1(C)COC1`, the cytotoxicity at 10 µM is -5.84%.

With `O=C(CCN1CCCCO1)N1CC[C@H](O)[C@@H](O)C1`, the cytotoxicity at 10 µM was -1.77%.

In the case of `COCCn1ccnc1CN1CCc2[nH]cnc2C1c1cccc(O)c1` (stereo not drawn), the cytotoxicity at 10 µM is -2%.

With `O[C@H]1[C@H](NCCc2ccccn2)c2ccccc2C12CCNCC2`, the cytotoxicity at 10 µM stood at 13.7%.

For `CNS(=O)(=O)CCNC(=O)[C@@]12CNC[C@@H]1CN(C1CCCC1)C2`, the cytotoxicity at 10 µM was 1.3%.

Regarding `CCOc1ccc(C(=O)N2CCCC2Cn2cc(C)cn2)cn1` (stereo not drawn), the cytotoxicity at 10 µM is -20.2%.

`Cn1c(C2CC2)nc2c1CCN(CCOc1ccccc1C#N)C2`: the cytotoxicity at 10 µM is -29.8%.

As for `CC(C)Cc1nc(CN2CCOC(Cn3cccn3)C2)no1` (stereo not drawn), the cytotoxicity at 10 µM was -28.9%.

Take `CCc1nc(C2CCCN2Cc2nccn2CC(F)(F)F)no1` (stereo not drawn): the cytotoxicity at 10 µM was -17.2%.

With `CN(C)c1ncccc1CNC(=O)NCCN(C)C1CCCC1`, the cytotoxicity at 10 µM is -11.9%.

As to `CCOCC(O)CN1CCN(C(=O)c2ccc(OC)cc2F)CC1` (stereo not drawn), the cytotoxicity at 10 µM is -11.9%.

Turning to `Cc1nnc2n1CCN(Cc1csc(-c3ccc(F)cc3)n1)C2`, the cytotoxicity at 10 µM is -6.78%.

With `NC(=O)c1cc(C2CCCN(CCc3ccccn3)C2)n[nH]1` (stereo not drawn), the cytotoxicity at 10 µM was -8.44%.

In the case of `COc1ccc(OCCCN2CCOC(Cn3cccn3)C2)cc1` (stereo not drawn), the cytotoxicity at 10 µM came out at 5.34%.

As for `CN(CCNC(=O)Nc1ccncc1)C1CCCCC1`, the cytotoxicity at 10 µM is -0.39%.

`Cc1cc(CN(C)C(=O)NC2CCS(=O)(=O)C2)no1` (stereo not drawn): the cytotoxicity at 10 µM is -1.61%.

Take `COCCN1CCc2c(cnc(-c3ccoc3)c2C(=O)O)C1`: the cytotoxicity at 10 µM turned out to be 0.908%.

Consider `CCN1CCOCC12CCN(C(=O)Cc1ccccc1)CC2`, for which the cytotoxicity at 10 µM was -75.3%.

In the case of `CCS(=O)(=O)NC[C@]12COC[C@H]1CN(Cc1sccc1C)C2`, the cytotoxicity at 10 µM is -75.2%.

Regarding `CNC(=O)[C@H]1C[C@@H]2CN(Cc3csc(C)n3)C[C@@H]2N1S(C)(=O)=O`, the cytotoxicity at 10 µM is -3.78%.

With `O=C(NCc1ccccn1)[C@H]1COC[C@H]2CN(C3CCCC3)C[C@H]21`, the cytotoxicity at 10 µM was -73.6%.

On to `CC(=O)N1CCCCC12CCCN(Cc1ccco1)C2` (stereo not drawn), for which the cytotoxicity at 10 µM is 4.59%.

Regarding `CN(C)C[C@]12COC[C@H]1CN(Cc1ccc3c(c1)OCO3)C2`, the cytotoxicity at 10 µM was -123%.

Consider `c1csc(CN2Cc3nccn3CC(Cn3cncn3)C2)n1` (stereo not drawn), for which the cytotoxicity at 10 µM is -9.35%.

With `O=C(c1cnccn1)N1C[C@H]2CC[C@@H](C1)N(C(=O)Cc1ccsc1)C2`, the cytotoxicity at 10 µM was -13.3%.

In the case of `COc1ccc(-n2cc3nc(N)[nH]cc-3c2=O)cc1`, the cytotoxicity at 10 µM was determined as 6.25%.

For the molecule `Cc1cc(C(=O)NC2CCC3(CCC(=O)N3C)CC2)no1` (stereo not drawn), the cytotoxicity at 10 µM was -0.361%.
